Laboratory results as given in PMC6943132 (Nucleic Acids Research, 2019).
Like-named read-outs stand apart in the source and are kept apart here.

Assays:
[1] = biological target: T1, BenM WT (Acinetobacter sp. ADP1, UniProt O68014 1-304); experiment: BLI
T1 sequence: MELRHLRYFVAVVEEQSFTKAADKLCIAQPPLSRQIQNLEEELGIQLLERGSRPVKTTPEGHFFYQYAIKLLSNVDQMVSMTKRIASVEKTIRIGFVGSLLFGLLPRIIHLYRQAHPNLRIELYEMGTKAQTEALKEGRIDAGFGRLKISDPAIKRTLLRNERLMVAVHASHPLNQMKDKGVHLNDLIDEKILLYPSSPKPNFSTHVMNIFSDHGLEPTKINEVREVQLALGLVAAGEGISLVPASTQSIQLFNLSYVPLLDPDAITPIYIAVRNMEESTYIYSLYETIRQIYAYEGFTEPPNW

[2] = system: 209 bp_CYC1pro; experiment: Biolayer interferometry of BenM WT on negative control cyc1 promoter element; assay type: binding; conditions: BLI, 1.6–100 nM WT BenM
Procedure, shortened: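 His-tagged protein purified on a HisTrap column with stepwise imidazole elution (Tris–HCl, NaCl, glycerol, DTT, pH 7.9), then optionally polished by Superdex 200 gel filtration (50 mM Tris–HCl, 150 mM NaCl, pH 8.0). Biotinylated 209 bp promoter duplex was annealed at 94°C for 2 min, then RT for 3 h. Kinetics were kept only when fit R² > 0.95; Req/Rmax fractional saturation versus protein concentration gave the Hill coefficient.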

[3] = system: 209bp_CYC1p_BenO_T1::yEGFP reporter; assay type: cell-based, Saccharomyces cerevisiae
Procedure, shortened: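 S. cerevisiae CEN.PK carrying a chromosomal yeGFP reporter and plasmid-borne BenM variants, grown overnight in SC-Leu at 30°C. Cultures were subcultured 1:100 into medium ± CCM for 22–23 h, then flow cytometry (488 nm) gave MFI from 10 000 gated single cells. Controls were run in biological triplicate. Fold induction is inducer-medium MFI divided by control-medium MFI. Populations were compared by two-tailed Mann–Whitney test.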

[4] = system: 209bp_CYC1p_BenO_T1::yEGFP reporter; assay type: cell-based, Saccharomyces cerevisiae; conditions: P < 0.05

B1: 209bp_CYC1pro (dsDNA)
DNA 1: ATTAGGACCTTTGCAGCATAAATTACTATACTTCTATAGACACACAAACACAAATACACACACTAAATTAATA
DNA 2: TATTAATTTAGTGTGTGTATTTGTGTTTGTGTGTCTATAGAAGTATAGTAATTTATGCTGCAAAGGTCCTAAT
[1]
  binding result: no binding

B2: BenM WT: Acinetobacter sp. ADP1 CCM-binding LysR-type transcriptional activator BenM, wild type (protein, UniProt O68014 1-304, looked up)
HTH-type transcriptional …: MELRHLRYFVAVVEEQSFTKAADKLCIAQPPLSRQIQNLEEELGIQLLERGSRPVKTTPEGHFFYQYAIKLLSNVDQMVSMTKRIASVEKTIRIGFVGSLLFGLLPRIIHLYRQAHPNLRIELYEMGTKAQTEALKEGRIDAGFGRLKISDPAIKRTLLRNERLMVAVHASHPLNQMKDKGVHLNDLIDEKILLYPSSPKPNFSTHVMNIFSDHGLEPTKINEVREVQLALGLVAAGEGISLVPASTQSIQLFNLSYVPLLDPDAITPIYIAVRNMEESTYIYSLYETIRQIYAYEGFTEPPNW
[2]
  binding to negative control cyc1 promoter element: no binding was observed
[3]; 0.035 mM CCM
  fold-induction: 0.90 ± 0.05
[3]; 0.070 mM CCM
  fold-induction: 1.02 ± 0.14
[3]; 1.4 mM CCM vs control medium
  fold induction: 2.8 fold
[3]; P < 0.05 vs control medium
  lowest CCM concentration with significant induction (lower detection limit): 0.56 mM
[3]; within the operational range of WT BenM
  fold induction by CCM: 5 fold
[4]
  lowest adipic acid concentration with significant induction: 14 mM
